High-throughput results as filed in PubChem.
Yeast growth inh: chemicals that inhibit yeast BB579 growth in restrictive medium (lifespan-shortening candidates) | S. cerevisiae BB579 growth, OD615, 48 h | inhibition, % at 10 µM | 140,000 tested, 0.51% active;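 active means inhibition above a set limit, 3 SD over the mean compound inhibition, cut at about 44% in these data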
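Assay system: S. cerevisiae DeaD strain BB579 yeast. Medium: CSMM-D restrictive synthetic medium containing dextrose (glucose). Times: 4 h cell preincubation, 48 h compound exposure, 30 °C humidified. Signal: OD615 turbidity measurement. Benchmarks: positive control amphotericin B 10 µg/mL.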
Yeast lifespan up: yeast lifespan extension; S. cerevisiae growth with nicotinamide, OD615; deaD strain in restrictive glucose medium; inhibition of the nicotinamide effect, % at 10 µM; 130,000 tested, 0.68% active; AID 775;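 active means inhibition above a set limit, placed 3 SD over the median of all compounds, cut at about 26% in these data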
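Buffer or medium: CSMM-D glucose medium, restrictive; test system: modified budding yeast, DeaD strain; compound: single dose 10 µM compound, 0.25% DMSO; schedule: culture preincubation 4 h, compound exposure 48 h, both 30 °C; detection: optical density (absorbance) at 615 nm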
WT yeast gro inh: growth inhibition of WT yeast, mitochondrial fusion screen | mitochondrial fusion phenotypic screen, WT strain | inhibition, % at 10 µM | 190,000 tested, 2.1% active; in the data active means inhibition above about 58%; tested in S. cerevisiae
RAM network inh: yeast RAM network inhibition | S. cerevisiae dse1pr::URA3 reporter, 5-FOA growth OD615, 2 d; analog-sensitive cbk1-as2 kinase mutant strain | inhibition, % at 50 µM | 190,000 tested, 1.8% active;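 active means inhibition above a set limit, 3 SD over mean compound inhibition, cut at about 8.4% in these data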;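 further: inhibition rescues growth on 5-FOA so higher OD means more RAM inhibition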
Numbers stand for hits; . = inactive; / = not tested or not shown; ! = repeats disagree. Rows were chosen to be rich in hits. Some 4.3% of all compounds tested hit in one or more screens of this group.

SMILES | Yeast growth inh | Yeast lifespan up | WT yeast gro inh | RAM network inh
CCN(CC)CC(=O)Nc1sc(C)c(C)c1C(=O)c1ccc(C)cc1 | / | / | . | .
COc1ccc(CNC(=O)c2coc(=O)c3ccccc23)c(OC)c1 | / | / | . | .
C/C=C/C(=O)OCC(=O)Nc1nc2ccc(C)cc2s1 | . | 49 | . | .
Cc1cc(NC(=O)C(=O)c2cn(C)c3ccccc23)no1 | / | / | . | .
COc1ccc(Oc2ccc(/C=C/C(=O)c3ccc(O)cc3)cc2[N+](=O)[O-])cc1 | . | . | . | 11
CCN(CC)CCN(C(=O)c1c(F)cccc1F)c1nc2cc(C)cc(C)c2s1 | / | / | 59 | .
CC(C)(c1ccccc1)c1ccc(OCCn2cnc3ccccc3c2=O)cc1 | . | . | / | 8.7
Cc1cc(C)cc(-n2c(C)cc(C=C(C#N)C#N)c2C)c1 | . | . | . | .
CN(CCc1cnn(C)c1)Cc1cn[nH]c1-c1ccc(-c2ccccc2)cc1 | / | / | . | .
COc1ccc(Nc2sc(C(=O)Nc3cccc(Cl)c3)c(N)c2C(=O)Nc2ccccc2OC)cc1 | . | . | . | 9.7
COc1ccc(/C=C/C(=O)c2ccc(O)cc2)cc1COc1ccc(F)cc1 | . | . | 90 | .
Cc1ccccc1C(=O)c1cccn1CC(=O)NCCN1CCN(c2cccc(C)c2C)CC1 | . | . | 80 | .
COc1ccc(NC2=CC(=O)CC(c3ccccc3)C2)cc1 (centres undefined) | / | / | . | .
COc1ccccc1-c1c(C)nn2c(N3CCN(Cc4ccccc4)CC3)cc(C)nc12 | . | . | 85 | .
COc1cccc(C2=Nn3c(nnc3-c3ccccc3O)SC2)c1 | . | . | . | .
O=C(Nc1nnc(-c2ccc3c(c2)OCCO3)o1)c1ccc(Cc2ccccc2)cc1 | . | . | 61.1 | .
Cc1ccc(Cn2ncc3c(N4CCN(Cc5ccc(Cl)cc5)CC4)ncnc32)cc1 | . | . | 64 | .
C[n+]1c2n(c3ccccc31)N=C(c1cc(C(C)(C)C)c(O)c(C(C)(C)C)c1)CS2 | / | / | 76 | .
Cc1cc(N2CCN(C(=O)c3ccco3)CC2)n2ncc(-c3ccccc3)c2n1 | 98 | . | 93 | .
CCN(CC)c1ccc(/C=C(\C#N)c2nc(-c3cccs3)c(NC(C)=O)s2)cc1 | . | . | . | .
CCOc1ccc(N=Nc2cc(C(C)C)ccc2O)cc1 | . | . | . | 10
FC(F)(F)c1cccc(Cn2nnnc2-c2cccc(C(F)(F)F)c2)c1 | . | . | . | .
O=C1C(=C2SCCCS2)CC/C1=C\c1ccc(F)cc1 | . | . | . | .
CC(Oc1cccc(Cl)c1)C(=O)NCc1ccc(S(N)(=O)=O)cc1 (centres undefined) | / | / | . | .
Cc1ccc(-c2nc(-c3ccc(Cl)cc3)sc2CC(=O)O)c(C)c1 | / | / | . | 9.6
SMILES | Yeast growth inh | Yeast lifespan up | WT yeast gro inh | RAM network inh
O=C1CN(CC(=O)N2CCCCC2)c2ccccc2O1 | 46.3 | . | . | .
CCOc1ccccc1NC(=O)CN1C(=O)C(C)SC(C)C1=O (centres undefined) | / | / | . | .
CC(/C=C1\SC(=S)N(CCCC(=O)Nc2ccc(C(=O)O)cc2)C1=O)=C\c1ccccc1 | . | . | . | .
CC1CCCC(NC(=O)COC(=O)CCSc2ccccc2)C1C (centres undefined) | / | / | . | .
O=C(O)CC1SC(=Nc2ccccc2)N(c2ccccc2)C1=O (centres undefined) | . | . | . | .
COc1ccc(C(=O)/C=C/c2ccc(OC)cc2OC)c(O)c1 | / | / | . | .
Cc1cc(N2CCCCC2)n2ncc(-c3ccc(Cl)cc3)c2n1 | . | . | 58 | .
O=C(Nc1ccccc1)C1=C[C@H](c2csc3ccccc23)C[C@H](OCCCCO)O1 | / | / | . | 10.8
O=C(NC(=S)Nc1ccccc1N1CCCCC1)c1ccco1 | . | . | 72.7 | .
O=C(Nc1nnc(-c2ccc3c(c2)CCCC3)o1)c1ccccc1Cl | . | . | . | .
CC(C)NC(=S)N/N=C/c1ccc(C(C)(C)C)cc1 | / | / | 61 | .
COc1ccc(C(=O)NCc2ccc(-n3cccc3)cc2)cc1OC | / | / | . | .
O=C(CCc1nnc(-c2ccc3c(c2)OCO3)o1)N1CCC(c2ccc(F)cc2)C1 (centres undefined) | / | / | . | .
O=[N+]([O-])c1ccc(Nc2nc(NC3CCCCC3)nc(N3CCCC3)n2)cc1 | / | / | 77 | .
Cc1ccccc1C1CCCN(Cc2nc(CC3CC3)no2)C1 (centres undefined) | / | / | . | .
COc1ccc(NS(=O)(=O)c2cc(NC(=O)c3ccc(F)cc3)ccc2OC)cc1 | . | . | . | .
CCCCC(=O)Nc1cccc(NC(=S)NC(=O)Cc2ccccc2)c1 | . | . | . | .
Cc1ccc(COc2ccccc2C(=S)N2CCCC2)cc1 | / | / | 60.6 | .
Cc1ccc(C)c(NC(=O)c2cc(-c3ccccc3)nn2-c2ccccc2)c1 | . | . | 73.5 | .
NS(=O)(=O)c1ccc(N/N=C/c2ccccc2C(=O)O)c([N+](=O)[O-])c1 | / | / | . | .
CCCOc1ccc(CSCCNC(=S)Nc2ccccc2)cc1 | . | . | 67 | .
CCCC(=O)Nc1nc2ccc(OC)cc2s1 | . | . | . | .
CC(=O)C1=C(c2cccc([N+](=O)[O-])c2)N(C(C)=O)n2c(C)nnc2S1 | / | / | 60 | .
COc1cccc(N2C(=O)c3ccncc3C2=O)c1 | . | . | . | .
Cn1cccc1Cc1nnc(SCC(=O)NCC2CCCO2)n1C (centres undefined) | / | / | . | .
SMILES | Yeast growth inh | Yeast lifespan up | WT yeast gro inh | RAM network inh
CCc1nnc(N/N=C/c2c(C)[nH]c3ccccc23)n1N | / | / | . | .
CCc1cc2c(SCC(=O)O)ncnc2s1 | . | . | . | .
O=S1(=O)CC2N=C(N(Cc3c(F)cccc3Cl)c3ccccc3F)SC2C1 (centres undefined) | . | . | . | .
Cc1nnc2sc(SCC(=O)Nc3ccc(Cl)cc3)nn2c1=O | / | / | . | .
CCCC1CCC(c2nc(-c3cccnc3)no2)CC1 (centres undefined) | . | . | . | .
S=C(NCCSCc1ccc(Cl)cc1)Nc1ccccc1 | . | . | 79 | .
CCOC(=O)c1c(-c2ccccc2)csc1NC(=O)CSc1nncs1 | . | . | 59 | 11
Cc1cc2cc(C#N)c(N3CCN(S(C)(=O)=O)CC3)nc2cc1C | . | . | . | .
CC(=O)N1CCN(c2ccccc2NC(=O)COc2ccccc2C)CC1 | / | / | . | .
COC(=O)CP(=O)(c1ccccc1)c1ccccc1 | . | . | 69 | .
COc1ccc(NC(=S)N2CCN(CCN=CC3=C(O)CC(c4ccccc4)CC3=O)CC2)cc1 (centres undefined) | . | 50 | . | .
O=C(O)c1c2c(nc3ccc(S(=O)(=O)N4CCC(C(=O)NC5CCCCCC5)CC4)cc13)CCCC2 | / | / | . | .
